# Test results from paper PMC3242808 (The Journal of neuroscience : the official journal of the …, 2011).
# Several values for one entry are separate records, joined by “and”; a condition that tells them apart may be missing. Equal entries are not always repeated.
# Legend:
# CD1 mice [1] = experiment: AITC-induced spontaneous pain; assay type: in vivo, mouse; details: AITC 1 μg; for AITC-induced pain: 10 μg intraplantar; for AITC-induced nocifensive behaviors: 10 ng intraplantar
# CD1 mice [2] = experiment: Capsaicin-induced spontaneous pain; assay type: in vivo, mouse; details: capsaicin 1 μg; for Capsaicin-induced pain: 10 μg intraplantar; for Capsaicin-induced nocifensive behaviors: 10 ng intraplantar
# TRPA1 [3] = target: TRPA1 (Mus musculus, UniProt Q8BLA8); experiment: Whole-cell patch clamp of AITC-induced TRPA1 currents in dissociated DRG neurons; assay type: cell-based; details: for Effect on TRPA1 currents: AITC (300 μM)-induced current; for IC50: read-out: TRPA1 IC50, TRPA1 current induced by AITC (300 μM), DRG neurons
# TRPA1 [4] = experiment: AITC-induced sEPSC frequency increase in lamina II neurons of spinal cord slices; assay type: cell-based, mouse; details: AITC 300 μM
# Summary of the method: (§1)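 Transverse L4–L5 spinal cord slices (400–600 μm) from CD1 mice aged 4–6 weeks, perfused with Krebs solution gassed with 95% O2/5% CO2 at 37°C. Whole-cell sEPSCs recorded from lamina IIo neurons held at −70 mV with K-gluconate internal solution at pH 7.4. Signals filtered at 2 kHz and digitized at 5 kHz. Frequency ratio taken against pretreatment baseline, with AITC at […]; n = 5–9 neurons.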
# TRPV1 [5] = target: TRPV1 (Mus musculus, UniProt Q704Y3); assay type: cell-based; details: for IC50: read-out: TRPV1 IC50
# [6] = system: C-fiber-evoked field potentials in the dorsal horn; experiment: Spinal cord LTP of C-fiber-evoked field potentials in anesthetized mice; assay type: in vivo, mouse; details: 10 ng intrathecal, 2 h after LTP induction
# Summary of the method: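 Mice under urethane (1.5 g/kg i.p.), laminectomy at T13–L1. Bipolar sciatic nerve stimulation; C-fiber field potentials recorded in ipsilateral L4–L5 dorsal horn at 100–300 μm depth. Test pulses (2× threshold, 0.5 ms) every 5 min for >40 min, then tetanus (5× threshold, 100 Hz, 1 s, four trains, 10 s apart). Test compound 10 ng i.t. via PE5 catheter 2 h post-induction; n = 5; two-way ANOVA.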
# [7] = system: lamina II neurons of spinal cord slices; experiment: sEPSCs in spinal cord slices from CFA-inflamed mice; assay type: cell-based, mouse; details: 1 ng/ml; slices from CFA-inflamed mice (one day)
# Summary of the method: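 CD1 mice received CFA intraplantar (20 μl, 1 mg/ml) and were sliced 1 d later. Slices were compared with ones from noninflamed mice. L4–L5 transverse slices (400–600 μm) were perfused with Krebs solution at 37°C. Whole-cell recording from lamina IIo neurons held at −70 mV. sEPSC frequency and amplitude measured with test compound at 1 ng/ml; n = 5 neurons.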
# CD1 mice [8] = experiment: CFA-induced persistent inflammatory pain; assay type: in vivo, mouse; details: 10 ng intrathecal, 3 days after CFA
# CD1 mice [9] = experiment: Carrageenan-induced inflammatory pain; assay type: in vivo, mouse; details: 10 ng intraplantar
# TRPV1 [10] = assay type: cell-based, mouse; details: capsaicin 1 μM
# [11] = system: lamina II neurons of spinal cord slices; experiment: Patch clamp of basal sEPSCs in lamina II neurons of spinal cord slices; assay type: cell-based, mouse; details: RvD2 alone, 1 ng/ml
# Summary of the method: as §1
# CD1 mice [12] = experiment: Rota-Rod test of motor function; assay type: in vivo, mouse; details: 10 ng i.t., naive animals
# CD1 mice [13] = experiment: Formalin test; assay type: in vivo, mouse; details: 0.01 ng intrathecal
# [14] = TRPV1 current induced by capsaicin (100 nM), DRG neurons
# [15] = GDPβS 2.5 mM, 8 min, RvD2 1 ng/ml
# [16] = PTX 0.5 μg/ml, 18 h, RvD2 1 ng/ml
# TRPV1 (Mus musculus, UniProt Q704Y3), sequence (Q704Y3 whole entry): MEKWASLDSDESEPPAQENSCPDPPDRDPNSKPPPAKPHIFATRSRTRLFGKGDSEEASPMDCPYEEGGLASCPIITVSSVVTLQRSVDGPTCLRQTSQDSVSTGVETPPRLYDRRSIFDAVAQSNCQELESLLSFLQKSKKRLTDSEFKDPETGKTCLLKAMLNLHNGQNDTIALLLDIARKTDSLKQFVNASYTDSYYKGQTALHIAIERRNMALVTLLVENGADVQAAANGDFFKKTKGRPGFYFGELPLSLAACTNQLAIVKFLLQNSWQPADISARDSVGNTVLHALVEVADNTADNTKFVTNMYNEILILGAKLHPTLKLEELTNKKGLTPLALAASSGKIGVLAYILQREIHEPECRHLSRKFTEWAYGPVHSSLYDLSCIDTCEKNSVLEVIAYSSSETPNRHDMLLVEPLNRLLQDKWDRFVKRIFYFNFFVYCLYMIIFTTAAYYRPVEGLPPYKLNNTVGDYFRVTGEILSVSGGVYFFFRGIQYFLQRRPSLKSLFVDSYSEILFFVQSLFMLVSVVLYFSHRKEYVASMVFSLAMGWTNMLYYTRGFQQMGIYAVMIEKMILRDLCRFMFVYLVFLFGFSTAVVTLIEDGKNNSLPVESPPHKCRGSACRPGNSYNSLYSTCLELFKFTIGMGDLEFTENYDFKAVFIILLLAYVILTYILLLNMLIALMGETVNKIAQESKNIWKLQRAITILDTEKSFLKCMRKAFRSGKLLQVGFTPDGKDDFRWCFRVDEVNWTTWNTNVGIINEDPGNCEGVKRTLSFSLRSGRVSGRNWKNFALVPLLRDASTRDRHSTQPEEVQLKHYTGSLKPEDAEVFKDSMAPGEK
# TRPA1 (Mus musculus, UniProt Q8BLA8), sequence (Q8BLA8 whole entry): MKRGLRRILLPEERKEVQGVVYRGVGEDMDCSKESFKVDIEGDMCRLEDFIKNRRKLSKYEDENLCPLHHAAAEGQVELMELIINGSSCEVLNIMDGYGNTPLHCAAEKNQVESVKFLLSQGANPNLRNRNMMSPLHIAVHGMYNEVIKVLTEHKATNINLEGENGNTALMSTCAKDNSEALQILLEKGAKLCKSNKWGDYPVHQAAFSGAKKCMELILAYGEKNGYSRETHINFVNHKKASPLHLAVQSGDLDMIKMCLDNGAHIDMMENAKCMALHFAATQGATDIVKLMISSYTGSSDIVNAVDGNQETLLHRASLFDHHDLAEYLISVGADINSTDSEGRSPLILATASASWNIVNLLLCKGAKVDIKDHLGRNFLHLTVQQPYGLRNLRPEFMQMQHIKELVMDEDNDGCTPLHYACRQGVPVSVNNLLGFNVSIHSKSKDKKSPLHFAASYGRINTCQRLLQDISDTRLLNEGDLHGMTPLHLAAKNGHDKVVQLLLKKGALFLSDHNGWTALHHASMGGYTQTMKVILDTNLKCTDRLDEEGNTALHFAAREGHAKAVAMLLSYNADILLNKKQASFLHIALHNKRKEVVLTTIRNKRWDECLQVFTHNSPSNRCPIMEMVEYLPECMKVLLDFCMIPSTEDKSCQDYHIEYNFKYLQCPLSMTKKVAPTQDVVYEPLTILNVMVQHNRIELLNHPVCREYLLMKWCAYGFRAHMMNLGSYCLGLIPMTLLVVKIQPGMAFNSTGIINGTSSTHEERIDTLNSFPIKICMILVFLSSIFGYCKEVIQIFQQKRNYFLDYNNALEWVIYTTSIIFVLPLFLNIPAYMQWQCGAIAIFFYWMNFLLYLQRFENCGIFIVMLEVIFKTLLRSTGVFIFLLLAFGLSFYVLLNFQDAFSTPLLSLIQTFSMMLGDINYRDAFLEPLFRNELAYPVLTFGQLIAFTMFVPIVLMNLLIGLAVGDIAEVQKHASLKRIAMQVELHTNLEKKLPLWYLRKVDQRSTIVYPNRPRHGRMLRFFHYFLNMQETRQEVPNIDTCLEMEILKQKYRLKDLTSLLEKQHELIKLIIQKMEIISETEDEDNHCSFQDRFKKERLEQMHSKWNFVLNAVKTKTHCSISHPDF
smiles,measurement,setting,value
"CC/C=C\C/C=C\C/C=C\C/C=C\C/C=C\C/C=C\CCC(=O)O [DHA, docosahexaenoic acid, reference compound]",AITC-induced pain,CD1 mice [1],but not AITC-induced pain
same,Capsaicin-induced pain,CD1 mice [2],inhibited
same,Effect on TRPA1 currents,TRPA1 [3],without affecting
"CC/C=C\C/C=C\C/C=C\C/C=C\C/C=C\CCCC(=O)O [EPA, eicosapentaenoic acid, reference compound]",AITC-induced pain,CD1 mice [1],but not AITC-induced pain
same,Capsaicin-induced pain,CD1 mice [2],inhibited
same,Effect on TRPA1 currents,TRPA1 [3],without affecting
"CC/C=C\C[C@H](O)/C=C/C=C\C=C\C=C\[C@@H](O)[C@@H](O)C/C=C\CCC(=O)O [RvD1, Resolvin D1]",AITC-induced sEPSC frequency increase,TRPA1 [4]; 10 ng/ml,selectively inhibited
same,AITC-induced nocifensive behaviors,CD1 mice [1],selectively inhibited
same,Effect on TRPV1 currents,TRPV1 [5]; even at high concentrations,no effect
same,IC50,TRPV1 [5]; [14],> 26.6 nM
same,IC50,TRPA1 [3],9 nM and 8.5 nM
"CC/C=C\C[C@H](O)[C@H](O)/C=C/C=C/C=C\C=C\[C@@H](O)C/C=C\CCC(=O)O [RvD2, Resolvin D2]",LTP of C-fiber-evoked field potentials,[6],completely reversed
same,CFA-induced increase in sEPSC amplitude,[7],abolished
same,CFA-induced increase in sEPSC frequency,[7],abolished
same,AITC-induced increase in sEPSC frequency,TRPA1 [4]; 0.1 and 1 ng/ml,does-dependently blocked
same,CFA-induced heat hyperalgesia,CD1 mice [8],effectively reduced
same,Duration of reduction of CFA-induced heat hyperalgesia and mechanical allodynia,CD1 mice [8],> 3 h
same,CFA-induced mechanical allodynia,CD1 mice [8]; data not shown,effectively reduced
same,AITC-induced nocifensive behaviors,CD1 mice [1],significantly reduced
same,CRG-induced heat hyperalgesia,CD1 mice [9],largely prevented
same,CRG-induced mechanical allodynia,CD1 mice [9],largely prevented
same,CRG-induced paw edema,CD1 mice [9]; data not shown,reduced
same,Inhibition of TRPV1 current under intracellular GDPβS,TRPV1 [5]; [15],completely blocked
same,Effect on TRPV1 current after pertussis toxin pretreatment,TRPV1 [5]; [16],could not alter
same,TRPV1 IC50 expressed,TRPV1 [5]; [14],0.04 ng/mL
same,IC50,TRPV1 [5]; [14],0.1 ± 0.01 nM
same,Capsaicin-induced nocifensive behaviors,CD1 mice [2],significantly reduced
same,Inhibition of TRPA1 current under intracellular GDPβS,TRPA1 [3]; [15],completely blocked
same,Effect on TRPA1 current after pertussis toxin pretreatment,TRPA1 [3]; [16],could not alter
same,IC50,TRPA1 [3],2 nM and 2.1 nM
same,Capsaicin-induced increase in sEPSC frequency,TRPV1 [10]; 0.1 and 1 ng/ml,does-dependently blocked
same,Basal sEPSC amplitude,[11],altered neither
same,Basal sEPSC frequency,[11],altered neither
same,Motor function in the Rota-rod test,CD1 mice [12],Neither did this treatment affect
same,Antinociceptive action in formalin test,CD1 mice [13],significant antinociceptive action
"CC[C@@H](O)/C=C/C=C\C[C@@H](O)/C=C/C=C/C=C\[C@@H](O)CCCC(=O)O [RvE1, Resolvin E1]",Capsaicin-induced nocifensive behaviors,CD1 mice [2],selectively inhibited
same,Effect on TRPA1 currents,TRPA1 [3],did not inhibit
same,Capsaicin-induced sEPSC frequency increase,TRPV1 [10]; 1 ng/ml,selectively inhibited
